# Source: PubChem (Broad Institute)
# PGC1a acetyl inh = inhibitors of PGC1a acetylation signal, primary screen, cell-based, U2OS, AlphaScreen, inhibitor mode | AlphaScreen anti-acetyl-lysine; with virally co-expressed GCN5 acetyltransferase | inhibition, % at 15.6 µM | 0.17% of 350,000 active;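 active = every replicate shows inhibition of at least 40%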;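 note: 0% = neutral control wells and 100% = positive control wells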
# rRNA inh HTS = reduced GFP signal of wild-type E. coli, primary screen, bacterial rRNA inhibitor project, GFP/RFP fluorescence, OD600, single point. 1.6% of 350,000 active. GFP signal change (wild-type ribosome), % (concentration not given with the values). AID 720706, 2013. E. coli WT GFP vs humanized-ribosome RFP mutants, 24 h; hits give low values; DMSO median 0, no signal -100;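 active = significant combined selectivity score with lowered wild-type GFP, culture density cut under 30%, mutant RFP and density less affected; inactive = any of these conditions unmet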
# C2C12 statin = suppressors of statin myotoxicity in C2C12 myotubes, primary screen, cell-based, single point, plate reader | C2C12 myotubes + simvastatin, ATP luminescence, 48 h; scaled: DMSO 0, geranylgeraniol control 100 | rescue of ATP level, % at 7.49 µM | 0.78% of 330,000 active | AID 602340, 2012;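 active = mean ATP rescue above about 67%, or every replicate alone reaching that limit, limit read from the data, passing the limit was not always enough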;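 note: myotubes were challenged with 10 µM simvastatin during compound exposure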
# S100A4 inh HTS = inhibitors of S100A4-myosin IIA peptide binding, primary screen, biochemical, fluorescence polarization, TAMRA-MyoIIA peptide; Protein S100-A4 (Homo sapiens), P26447; inhibition, % at 10.7 µM; 0.14% of 360,000 active;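 active = mean inhibition of at least 70% across replicates, with every replicate also reaching that level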
# Target sequence (P26447 whole entry, looked up): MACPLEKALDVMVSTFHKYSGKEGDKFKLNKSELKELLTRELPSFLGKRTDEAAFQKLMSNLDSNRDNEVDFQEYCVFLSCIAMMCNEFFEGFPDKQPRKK
#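 incubation = readout 5 min after mixing, signal stable up to 60 min | system = S100A4 monomer protein | buffer or medium = HEPES pH 7.2 with CaCl2, KCl, NaCl, DTT, Triton | benchmarks = neutral control DMSO, positive control TFP | also added = fluorescent myosin IIA peptide, 5 nM | compound dosing = one concentration per compound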
# Cneo AK release = Cryptococcus neoformans cell lysis inducers, primary screen, AK release luminescence, single concentration. lysis activity, % at 15 µM. 0.2% of 360,000 active. C. neoformans lysis, adenylate kinase release luminescence, 4 h; normalised: neutral wells 0, clomiphene wells 100;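 active = mean lysis activity across replicates of at least 80%, whatever share of replicates individually reach that level; inactive = mean lysis activity below 80%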
#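 Test system: log-phase Cryptococcus neoformans yeast cells; Quantity: yeast cell density of 5 × 10^6 cells/mL; Buffer or medium: YPD; Doses: single compound concentration per well; Timing: 4 h at 37 °C static, read 1 h later; Measured by: AK luminescence; Read-out basis: lysis from increased AK signal; Control set: Clomiphene as positive control.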
# SIRT5 block = SIRT5 desuccinylase inhibitors, primary screen, biochemical, fluorescence imaging, single point, set 5. NAD-dependent protein deacylase sirtuin-5, mitochondrial (Homo sapiens), Q9NXA8. Purified SirT5, succinyl-peptide AMC, trypsin-coupled fluorescence. inhibition, % at 15 µM. 1.1% of 330,000 active; in the data active = inhibition above about 15%
# Target sequence (Q9NXA8 whole entry, looked up): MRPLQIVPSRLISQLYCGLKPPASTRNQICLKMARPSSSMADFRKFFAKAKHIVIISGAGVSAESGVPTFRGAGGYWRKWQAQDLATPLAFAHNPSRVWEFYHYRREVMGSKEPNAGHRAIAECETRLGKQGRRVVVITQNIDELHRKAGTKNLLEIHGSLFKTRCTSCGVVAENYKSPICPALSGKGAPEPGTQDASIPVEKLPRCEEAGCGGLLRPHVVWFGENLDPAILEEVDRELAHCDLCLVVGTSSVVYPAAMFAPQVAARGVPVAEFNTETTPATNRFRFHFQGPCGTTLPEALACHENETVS
# * = called active by the depositor; . = no result shown; ! = not confirmed by another sample. In the library only some 3% were active in any assay of this set; here they are far more common.
SMILES,PGC1a acetyl inh,rRNA inh HTS,C2C12 statin,S100A4 inh HTS,Cneo AK release,SIRT5 block
CCOC(=O)C1=CC[C@@H](c2ccc3ccccc3n2)[C@@H]1C(=O)c1ccccc1,-14.2,.,.,-8.8,-0.8,-1.8
COc1ccc2c3c(n(C)c2c1)[C@H](CO)N(C(=O)C1CCC1)CC31CN(C(=O)CN(C)C)C1,.,0.4,.,-27.4,.,-2.0
CCOC(=O)c1c(NC(C)=O)sc(/C(C)=N/Nc2ccc(C(=O)O)cc2)c1C,8.0,-17.1*,2.3,23.7,0.7,5.5
Cc1ccc(NC(=O)c2ccc3c(c2)OCO3)cc1S(=O)(=O)N1CCOCC1,-0.9,-17.6*,-10.0,-18.2,-0.5,-0.4
COc1ccc(C(=O)NC(=S)NNC(=O)c2ccccc2C)cc1,.,-41.0*,-30.4,12.8,2.2,-7.6
COc1ccc(CCn2ccc(O)c(Cc3ccc(Cl)cc3)c2=O)cc1OC,15.5,-29.4*,8.6,-0.9,0.7,0.0
CCCNC(=O)N(C)C[C@H]1Oc2ncc(-c3ccc(OC)cc3)cc2C(=O)N([C@@H](C)CO)C[C@H]1C,-10.6,-2.1,6.1,-0.4,-2.7,-4.3
CCSC1(SCC)N=C(N)C2(C#N)C(c3ccc(F)cc3)C12C#N (stereo not drawn),-6.2,.,141.8*,.,9.9,.
CC(C)(C)C(=O)Nc1ccccc1N1CCN(C(=O)c2ccc(Cl)cc2)CC1,0.5,.,126.5*,.,3.0,.
O=C(C[C@H]1CC[C@@H]2[C@H](COC[C@H](O)CN2C(=O)c2ccncc2)O1)NC1Cc2ccccc2C1,4.7,7.2,-7.5,0.0,-5.1,-0.4
CC(=O)c1cc(-c2ccc(F)cc2)n(CCC(=O)NC(C)(C)C)c1C,.,10.4,.,-5.4,.,20.0*
O=C(O)c1ccccc1SC1CC(=O)N(c2cccc3ccccc23)C1=O (stereo not drawn),-14.4,1.3,-10.2,-6.7,2.3,0.7
O=C(C[C@H]1C=C[C@@H](NC(=O)c2ccc(F)cc2)[C@H](CO)O1)NCc1ccncn1,2.1,0.8,-2.0,5.9,1.9,0.2
CO[C@H]1CN(C)C(=O)c2cc(NC(=O)c3ccccc3F)ccc2OC[C@H](C)N(CC2CCOCC2)C[C@H]1C,13.0,-0.6,-9.2,-3.9,97.8*,7.3
Cc1ccc(S(=O)(=O)Nc2ccc3c(c2)C(=O)N([C@H](C)CO)C[C@@H](C)[C@H](CN(C)Cc2ccc(-c4ccccc4)cc2)O3)cc1,-32.5,-0.2,39.9,-4.0,-2.3,18.0*
O=C(NCC(F)(F)F)[C@H]1[C@H](CO)[C@H]2Cn3c(cccc3=O)[C@H]2N1C(=O)C1CCC1,.,-1.2,-32.1,2.8,-0.1,1.1
Cc1ccc(NC(=O)Cn2c(CCC(=O)O)ccc2-c2ccc(Cl)cc2)cc1,-4.2,-24.8*,2.6,-2.4,-0.8,-6.0
O=C(NNC(=O)C1CCC1)c1ccc(Br)cc1,.,3.3,0.3,-21.7,2.4,-1.0
CN(C)S(=O)(=O)c1ccc(NC(=O)CN2CCOCC2)cc1,.,11.8,-1.0,-63.8,.,-1.3
C[C@H](CO)N1C[C@H](C)[C@H](CN(C)Cc2ccc(Oc3ccccc3)cc2)Oc2ccc(NC(=O)Cc3ccccc3)cc2C1=O,-10.0,-4.6,-131.2,-11.5,1.7,43.0*
Cc1ccccc1S(=O)(=O)N(C)C[C@@H]1OCc2cnnn2CCCC(=O)N([C@@H](C)CO)C[C@H]1C,-0.4,0.4,-2.4,111.8*!,0.1,-4.2
Fc1cnc(N2CCc3ccccc32)nc1N1CCc2ccccc21,-0.1,.,-21.3,.,6.5,.
CC(=O)Nc1cccc2c1Cc1cc([N+](=O)[O-])ccc1-2,-7.3,-19.1*,.,69.7,.,-2.6
CC(=O)c1cccc(-n2nnnc2SCC(=O)NNC(=O)C(C)C)c1,84.7*,11.5,4.6,0.1,1.0,-5.5
O=C(NCCN1CCCCC1)Nc1ccc(Br)cc1,-6.5,-32.5*,-37.9,-16.0,0.4,.
SMILES,PGC1a acetyl inh,rRNA inh HTS,C2C12 statin,S100A4 inh HTS,Cneo AK release,SIRT5 block
CCc1ccc(CNC(=O)C2CCC(=O)N2C2CCCCC2)cc1 (stereo not drawn),0.9,.,0.5,.,-5.7,.
C[C@@H]1CCCCO[C@H](CN(C)C(=O)C2CCCCC2)[C@@H](C)CN([C@@H](C)CO)C(=O)c2cc(NC(=O)C3CCCCC3)ccc2O1,-0.2,-5.2,.,-6.0,1.0,5.0
Cc1ccc(C(=O)OCC(=O)Nc2cccc(S(=O)(=O)NC3=NCCCCC3)c2)c(C)c1,-28.0,-22.4*,.,-1.5,-1.6,-3.5
C[C@@H]1CN([C@H](C)CO)C(=O)Cc2cc(NC(=O)Cc3cn(C)c4ccccc34)ccc2O[C@H]1CN(C)Cc1ccc(Cl)c(Cl)c1,-8.8,-0.7,94.9*,-4.2,2.8,1.2
O=C(CC12CC3CC(CC(C3)C1)C2)N1CCCOC1,.,.,.,.,-0.2,.
CC(C)NC(=O)N(C)C[C@H]1Oc2ccccc2C(=O)N(C)C[C@@H]1C,.,-0.5,.,.,.,.
Cc1ccc(N(CC(=O)N2CCOCC2)S(C)(=O)=O)cc1Cl,-16.1,11.2,-3.9,2.4,1.5,15.6*
O=C(Nc1ccccc1N1CCCC1)c1ccc([N+](=O)[O-])o1,-2.6,-9.7,24.8,-9.3,-2.2,8.0
O=C(Nc1c[nH]c(=O)[nH]c1=O)c1ccc2c(c1)C(=O)N(c1cccc([N+](=O)[O-])c1)C2=O,6.0,6.7,0.9,4.7,1.2,1.9
C[C@@H]1CN([C@@H](C)CO)C(=O)c2cc(NC(=O)Nc3cccc4ccccc34)ccc2O[C@@H]1CN(C)CC1CCCCC1,-9.6,-9.0,-11.4,6.0,4.3,8.6
O=C(C[C@H]1CC[C@H]2[C@@H](COC[C@@H](O)CN2S(=O)(=O)c2ccc(Oc3ccccc3)cc2)O1)NC1CCC1,-7.8,0.7,6.0,-12.1,85.7*,4.7
COC(=O)c1c(NC(=O)C2(C)Cc3ccccc3C(=O)O2)sc2c1CCCC2 (stereo not drawn),-3.9,2.7,-38.5,5.0,1.1,19.3*
O=[N+]([O-])c1c(Nc2cccc(O)c2)cc(Cl)c2nonc12,.,-45.2*,5.6,-0.6,5.6,4.8
